# Test results from ChEMBL document CHEMBL4411280, “Synthesis, structure activity relationship and in vitro anti-influenza virus activity of novel polyphenol-pentacyclic triterpene conjugates” (Eur J Med Chem, 2019).
# System: MDCK
# Assay: Cytotoxicity against MDCK cells at 50 uM after 40 hrs by CellTiter-Glo assay
# Type: cell-based, Canis lupus familiaris
# Conditions: dog
# Procedure, shortened: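 Single-concentration toxicity screen at 50 μM final on MDCK cells for 40 h, read by CellTiter-Glo. 0.5% DMSO final as negative control. Triplicate experiments, standard deviations shown.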
row,Compound,Activity
1,CC1(C)CC[C@]2(C(=O)NCCNC(=O)c3ccc(O)cc3O)[C@H](O)C[C@]3(C)C(=CC[C@@H]4[C@@]5(C)CC[C@H](O)C(C)(C)[C@@H]5CC[C@]43C)[C@@H]2C1,Toxic
2,C[C@H]1[C@H](C)CC[C@]2(C(=O)NCCNC(=O)c3cc(O)cc(O)c3)CC[C@]3(C)C(=CC[C@@H]4[C@@]5(C)CC[C@H](O)C(C)(C)[C@@H]5CC[C@]43C)[C@H]12,Toxic
3,CC1(C)CC[C@]2(C(=O)NCCNC(=O)c3ccc(O)cc3)CC[C@]3(C)C(=CC[C@@H]4[C@@]5(C)CC[C@H](O)C(C)(C)[C@@H]5CC[C@]43C)[C@@H]2C1,Non-Toxic
4,CC1(C)CC[C@]2(C(=O)NCCNC(=O)/C=C/c3ccccc3)[C@H](O)C[C@]3(C)C(=CC[C@@H]4[C@@]5(C)CC[C@H](O)C(C)(C)[C@@H]5CC[C@]43C)[C@@H]2C1,Toxic
5,C=C(C)[C@@H]1CC[C@]2(C(=O)NCCNC(=O)c3ccc(O)cc3O)CC[C@]3(C)[C@H](CC[C@@H]4[C@@]5(C)CC[C@H](O)C(C)(C)[C@@H]5CC[C@]43C)[C@@H]12,Toxic
6,CC1(C)CC[C@]2(C(=O)NCCNC(=O)/C=C/c3ccc(O)cc3)CC[C@]3(C)C(=CC[C@@H]4[C@@]5(C)CC[C@H](O)C(C)(C)[C@@H]5CC[C@]43C)[C@@H]2C1,Non-Toxic
7,C[C@H]1[C@H](C)CC[C@]2(C(=O)NCCNC(=O)c3ccc(O)cc3)CC[C@]3(C)C(=CC[C@@H]4[C@@]5(C)CC[C@H](O)C(C)(C)[C@@H]5CC[C@]43C)[C@H]12,Toxic
8,C=C(C)[C@@H]1CC[C@]2(C(=O)NCCNC(=O)c3cc(OCc4ccccc4)cc(OCc4ccccc4)c3)CC[C@]3(C)[C@H](CC[C@@H]4[C@@]5(C)CC[C@H](O)C(C)(C)[C@@H]5CC[C@]43C)[C@@H]12,Non-Toxic
9,C=C(C)[C@@H]1CC[C@]2(C(=O)NCCNC(=O)c3ccc(OCc4ccccc4)cc3)CC[C@]3(C)[C@H](CC[C@@H]4[C@@]5(C)CC[C@H](O)C(C)(C)[C@@H]5CC[C@]43C)[C@@H]12,Non-Toxic
10,C[C@H]1[C@H](C)CC[C@]2(C(=O)NCCNC(=O)c3ccc(OCc4ccccc4)cc3)CC[C@]3(C)C(=CC[C@@H]4[C@@]5(C)CC[C@H](O)C(C)(C)[C@@H]5CC[C@]43C)[C@H]12,Non-Toxic
11,CC1(C)CC[C@]2(C(=O)NCCNC(=O)c3ccc(O)cc3O)CC[C@]3(C)C(=CC[C@@H]4[C@@]5(C)CC[C@H](O)C(C)(C)[C@@H]5CC[C@]43C)[C@@H]2C1,Toxic
12,CC1(C)CC[C@]2(C(=O)NCCNC(=O)c3cc(O)c(O)c(O)c3)[C@H](O)C[C@]3(C)C(=CC[C@@H]4[C@@]5(C)CC[C@H](O)C(C)(C)[C@@H]5CC[C@]43C)[C@@H]2C1,Toxic
13,C[C@H]1[C@H](C)CC[C@]2(C(=O)NCCNC(=O)/C=C/c3ccc(O)cc3)CC[C@]3(C)C(=CC[C@@H]4[C@@]5(C)CC[C@H](O)C(C)(C)[C@@H]5CC[C@]43C)[C@H]12,Non-Toxic
14,C[C@H]1[C@H](C)CC[C@]2(C(=O)NCCNC(=O)c3cc(OCc4ccccc4)cc(OCc4ccccc4)c3)CC[C@]3(C)C(=CC[C@@H]4[C@@]5(C)CC[C@H](O)C(C)(C)[C@@H]5CC[C@]43C)[C@H]12,Non-Toxic
15,CC1(C)CC[C@]2(C(=O)NCCNC(=O)c3cc(O)cc(O)c3)CC[C@]3(C)C(=CC[C@@H]4[C@@]5(C)CC[C@H](O)C(C)(C)[C@@H]5CC[C@]43C)[C@@H]2C1,Toxic
16,C=C(C)[C@@H]1CC[C@]2(C(=O)NCCNC(=O)/C=C/c3ccccc3)CC[C@]3(C)[C@H](CC[C@@H]4[C@@]5(C)CC[C@H](O)C(C)(C)[C@@H]5CC[C@]43C)[C@@H]12,Non-Toxic
17,C=C(C)[C@@H]1CC[C@]2(C(=O)NCCNC(=O)c3cc(OCc4ccccc4)c(OCc4ccccc4)c(OCc4ccccc4)c3)CC[C@]3(C)[C@H](CC[C@@H]4[C@@]5(C)CC[C@H](O)C(C)(C)[C@@H]5CC[C@]43C)[C@@H]12,Non-Toxic
